Test [1] relates to MAPK pathway (EGFR, C-Raf, MEK, ERK, p-MEK, p-ERK) in A549 cells. The test can be described thus: Western blot for MAPK pathway proteins, p-MEK and p-ERK, A549 lysates. It is filed as cell-based. In general terms: A western blot detects proteins with antibodies after separation by electrophoresis.
Test [2] deals with Hsp90 client proteins (EGFR, Her2, C-Raf) and Hsp90 in A549 cells. The experiment in a line: Western blot for Hsp90 client proteins and Hsp90, A549 lysates. It is filed as cell-based. The note with it: for Hsp90 client levels: A549, 12 or 24 h. An outline of the steps:
(§1)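 MCF7 (Advanced DMEM/F12, 2 mM L-glutamine) or A549 (F12K) cells, with 10% FBS and pen/strep at 37 °C, 5% CO2. […] M-PER lysates with protease/phosphatase inhibitors, 15 µg protein on reducing 10% gels, PVDF, HRP-chemiluminescence.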

Test [3] has as its system Her3 and wild-type B-Raf in A549 cells. The experiment in a line: Western blot for Her3 and wild-type B-Raf. It is filed as cell-based. Particulars: for Her3 and wild-type B-Raf levels, control compounds: A549, 12 and 24 h, five-times the reported IC50. An outline of the steps: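 Cells harvested in cold PBS, lysed in M-PER with protease/phosphatase inhibitors, 15 µg protein resolved on reducing 10% gels, transferred to PVDF, immunoblotted for Her3 and B-Raf, HRP-chemiluminescent detection.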

The test system of test [4] is Hsp90 client proteins (EGFR, Her2, C-Raf) and Hsp90 in MCF7 cells. The experiment in a line: Western blot for Hsp90 client proteins and Hsp90, MCF7 lysates. It is filed as cell-based. Particulars: MCF7, 12 h. Put shortly: as §1
In test [5] the test system is A549 lung cancer cell line. The experiment in a line: Anti-proliferation. The test is classed as cell-based. Particulars: 0.15 μM versus 1.7 μM.
The target of test [6] is wild type B-Raf / c-Raf heterodimer in A549 cells (Homo sapiens, UniProt P15056). The experiment in a line: Co-immunoprecipitation of B-Raf, A549 lysates. Particulars: A549, 24 h, five-times IC50. The test is classed as cell-based.
For test [7], the system named is Hsp90 luciferase refolding activity in PC3-MM2 cells. The test can be described thus: Luciferase refolding assay. The test is classed as cell-based. The note with it: 0–100 μM, 1 h. An outline of the steps: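 Heat-denatured luciferase: luciferase-expressing PC3-MM2 cells were heated 8–12 min at 50 °C in DMEM until luminescence was 1% of initial. They were added (60,000 cells/100 µL final) to test compound, 0–100 µM, 1% DMSO final, and incubated 1 h. Luciferin/CoA/ATP reagent (tricine pH 7.8) was added and luminescence read immediately (0.5 s). Refolding was normalized to 1% DMSO = 100%. Triplicate concentrations, dose-response curves.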

The test system of test [8] is p-Akt and total Akt in A549 cells. The test can be described thus: Western blot for p-Akt and total Akt, A549 lysates. Particulars: A549, 2 to 12 h (Supplementary Figure 2). It is filed as cell-based.
Test [9] relates to Hsp90 client proteins and Hsp90. The test can be described thus: Western blot for clients and Hsp90 with geldanamycin. The test is classed as cell-based. Particulars: Supplementary Figure 1.
Test [10] concerns A549 lung cancer cell line. Particulars: cited from earlier work.
The mark [11] stands for this setting: A549, 750 nM, 2 to 12 h, vs vehicle.

Sequence of wild type B-Raf / c-Raf heterodimer in A549 cells (P15056 whole entry, one chain of several): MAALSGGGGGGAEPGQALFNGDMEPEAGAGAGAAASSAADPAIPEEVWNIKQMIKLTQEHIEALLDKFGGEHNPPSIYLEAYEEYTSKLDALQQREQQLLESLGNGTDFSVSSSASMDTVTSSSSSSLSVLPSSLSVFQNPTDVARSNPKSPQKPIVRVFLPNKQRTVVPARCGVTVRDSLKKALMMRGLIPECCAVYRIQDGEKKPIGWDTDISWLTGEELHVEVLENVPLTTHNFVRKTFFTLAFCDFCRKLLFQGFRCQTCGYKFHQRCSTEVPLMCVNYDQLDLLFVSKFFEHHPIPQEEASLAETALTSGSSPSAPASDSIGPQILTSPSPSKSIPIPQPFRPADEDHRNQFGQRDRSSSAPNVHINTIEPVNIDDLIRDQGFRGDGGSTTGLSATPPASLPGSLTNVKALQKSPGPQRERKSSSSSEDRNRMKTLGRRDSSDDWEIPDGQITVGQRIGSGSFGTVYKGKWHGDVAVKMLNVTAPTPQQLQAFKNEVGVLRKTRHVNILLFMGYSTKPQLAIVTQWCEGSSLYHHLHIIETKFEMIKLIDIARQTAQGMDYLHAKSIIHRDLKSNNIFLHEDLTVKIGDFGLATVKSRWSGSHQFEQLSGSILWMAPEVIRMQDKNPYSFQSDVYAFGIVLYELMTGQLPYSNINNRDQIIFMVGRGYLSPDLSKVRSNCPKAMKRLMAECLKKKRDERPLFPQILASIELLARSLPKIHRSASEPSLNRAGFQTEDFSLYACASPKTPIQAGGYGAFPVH

Turning to `COc1cccc(-c2cccc(NC(=O)Nc3cc4ccc(OC5CCN(C)CC5)c(C)c4oc3=O)c2)c1` [Compound 5, 1-(3′-methoxy-[1,1′-biphenyl]-3-yl)-3-(8-methyl-7-((1-methylpiperidin-4-yl)oxy)-2-oxo-2H-chromen-3-yl)urea], the p-MEK levels entry in [1] (A549, 12 and 24 h, five-times IC50) was “unchanged”. The p-ERK levels entry in test [1] (A549, 12 h, five-times IC50) was “decreased”. In [1] (A549, 24 h, five-times IC50), the p-ERK levels result was “comparable to vehicle”; the “p-MEK and p-ERK levels” value is reported as “reestablished”. Also, in test [2] (five-times IC50), the Hsp90 client levels entry is “did not result in decreased client levels”.
In the case of `CNC(=O)c1cc(Oc2ccc(NC(=O)Nc3ccc(Cl)c(C(F)(F)F)c3)cc2)ccn1` [sorafenib], the Her3 levels entry in test [3] (A549, sorafenib at five-times the reported IC50 (14 μM), 12 and 24 h) is on record as “time-dependent increase”.
As for `Cc1c(OC2CCN(C)CC2)ccc2cc(NC(=O)Nc3ccccc3)c(=O)oc12` [Compound 1, 1-(8-methyl-7-((1-methylpiperidin-4-yl)oxy)-2-oxo-2H-chromen-3-yl)-3-phenylurea], the “Hsp90 client levels (EGFR, Her2, C-Raf)” value in [4] (high concentration (five-times IC50), vs vehicle) is on record as “decreased levels”; in [2] (A549, 12 h, high concentration (five-times IC50), vs vehicle) it was “decreased levels”. Besides, the Hsp90 levels entry was “comparable to vehicle” in test [4] (low and high concentrations); “comparable to vehicle” in test [2] (A549, 12 h, low and high concentrations).
For `COc1cccc(-c2cc(NC(=O)Nc3cc4ccc(OC5CCN(C)CC5)c(C)c4oc3=O)ccc2OC)c1` [Compound 2, 1-(3′,6-dimethoxy-[1,1′-biphenyl]-3-yl)-3-(8-methyl-7-((1-methylpiperidin-4-yl)oxy)-2-oxo-2H-chromen-3-yl)urea], the “Her3 and wild-type B-Raf levels” value in test [3] (A549, 24 h, five-times IC50) is reported as “comparable to vehicle”. Besides, the “Hsp90 client protein levels” value was “unchanged” in test [4] (low (half IC50) and high (five-times IC50) concentrations); “unchanged” in [2] (A549, 12 h, low (half IC50) and high (five-times IC50) concentrations). Further, the “IC50 of 2 relative to IC50 of TAK-632” value in [5] was “one tenth”. Further, in test [1] (setting [11]), the “EGFR and C-Raf levels” value is “remained constant”. For the same compound, in [1] (setting [11]), the “Total MEK and ERK levels” value is recorded as “remained constant”. Further, the p-MEK levels entry in test [1] (A549, 750 nM, 12 h) was “undetectable”. The “p-MEK and p-ERK levels” value in [1] (A549, 12 h, high concentration (five-times IC50, 750 nM)) was “significantly lower levels”; in [1] (A549, 12 h, low concentration (half IC50, 70nM)), “little effect”; in test [1] (A549, 24 h, 750 nM) it was “only slightly increased compared to 12 hours”. Besides, in [6], the “Dimerization of wild type B-Raf and c-Raf (co-immunoprecipitation)” value was “does not result in dimerization”. For the same compound, in test [7], the “Inhibition of firefly luciferase re-maturation” value is listed as “does not inhibit”. Also, the “p-Akt and total Akt levels” value in test [8] is listed as “unaffected”.
For `COC1=C2C[C@@H](C)C[C@H](OC)[C@H](O)[C@@H](C)/C=C(\C)[C@H](OC(N)=O)[C@@H](OC)/C=C\C=C(/C)C(=O)NC(=CC1=O)C2=O` [geldanamycin (GDA), geldanamycin], the Hsp90 client levels result in test [9] is “decreased client levels”. Also, the “Cellular levels of Hsp90” value in test [9] (at concentrations that decreased clients) is “increased cellular levels of Hsp90”.
For `COc1ccc(NC(=O)Nc2cc3ccc(OC4CCN(C)CC4)c(C)c3oc2=O)cc1-c1ccccc1` [Compound 4, 1-(6-methoxy-[1,1′-biphenyl]-3-yl)-3-(8-methyl-7-((1-methylpiperidin-4-yl)oxy)-2-oxo-2H-chromen-3-yl)urea], in test [1] (A549, 12 h, five-times IC50, vs vehicle), the “p-MEK and pERK levels” value is listed as “decreased”. In test [1] (A549, 24 h, five-times IC50), the “p-MEK and p-ERK levels” value was “reestablished”. The Hsp90 client levels entry in test [2] (five-times IC50) was “did not result in decreased client levels”.
Turning to `Cc1c(OC2CCN(C)CC2)ccc2cc(NC(=O)Nc3cccc(-c4ccccc4)c3)c(=O)oc12` [Compound 3, 1-([1,1′-biphenyl]-3-yl)-3-(8-methyl-7-((1-methylpiperidin-4-yl)oxy)-2-oxo-2H-chromen-3-yl)urea], in test [2] (A549, 24 h, five-times IC50), the “Hsp90-dependent client protein levels” value is “decreased levels” and the Hsp90 levels result is recorded as “constant levels”.
Take `N#Cc1c(Oc2ccc(F)c(NC(=O)Cc3cccc(C(F)(F)F)c3)c2)ccc2nc(NC(=O)C3CC3)sc12` [TAK-632]: the “Her3 and wild-type B-Raf levels, control compounds” value in [3] is “remained unaffected”. In test [10] (read-out: IC50 value against A549 (reported), A549 lung cancer cell line), the IC50 was 1700 nM.
In the case of `CCCS(=O)(=O)Nc1ccc(F)c(C(=O)c2c[nH]c3ncc(-c4ccc(Cl)cc4)cc23)c1F` [vemurafenib], the “Her3 and wild-type B-Raf levels, control compounds” value in test [3] is “little effect”. In [10] (A549 expresses only wild-type B-Raf), the “Activity against the A549 cell line” value was “relatively inactive”.

Broadly, the IC50 is the concentration that gives 50% inhibition.

The values are drawn from article PMC5444390 (Journal of medicinal chemistry, 2016).
